The text below walks through data of ChEMBL document CHEMBL3763156, “Imidazole-based pinanamine derivatives: Discovery of dual inhibitors of the wild-type and drug-resistant mutant of the influenza A virus” (Eur J Med Chem, 2016).

Data set [1] deals with Influenza A virus. Nature of the data set: Antiviral activity against amantadine-sensitive Influenza A virus A/HK/68 (H3N2) expressing wild type M2 ion channel infected in MDCK cells assessed as protection against virus induced cytopathic effect after 48 hrs by microscopic analysis. In kind it is functional, organism-based, Influenza A virus (A/Hong Kong/1/1968(H3N2)). The following applies: for IC50: mdck; for pIC50: Influenza A virus, MDCK, 48 h, read-out: IC50. Put shortly:
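MDCK cells were grown 24 h to a confluent monolayer and rinsed twice. They were infected with 100 TCID50 virus for 2 h at 37 °C in 5% CO2, and the inoculum was removed. Serial two-fold compound dilutions in DMEM with 1.5 µg/mL trypsin were added for 48 h at 34 °C in 5% CO2. CPE percentage was scored microscopically. IC50 came from non-linear regression, as the mean of 2–3 determinations.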

Data set [2] in a line: Cytotoxicity against MDCK cells assessed as cell viability after 48 hrs by MTT assay. The note with it: dog. The class given is cell-based, Canis lupus familiaris. An outline of the steps:
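Uninfected MDCK cells were exposed to various compound concentrations for 48 h. MTT was added from a 5 mg/mL stock for 4 h at 37 °C, stopped with DMSO, and read at 490 nm. CC50 was calculated by the Reed–Muench method, as the mean of 2–3 determinations.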

Data set [3] deals with Influenza A virus. Put plainly: Antiviral activity against amantadine-sensitive Influenza A virus A/HK/68 (H3N2) expressing wild type M2 ion channel infected in MDCK cells assessed as cell viability after 48 hrs by MTT assay. The class given is functional, organism-based, Influenza A virus (A/Hong Kong/1/1968(H3N2)). An outline of the steps:
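Infected MDCK cells were given compound for 48 h, and the CPE-based result was confirmed by MTT viability. MTT was added from a 5 mg/mL stock for 4 h at 37 °C, stopped with DMSO, and read as absorbance at 490 nm. The 50% effective concentration was calculated by the Reed–Muench method, as the mean of 2–3 determinations.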

The target in data set [4] is Matrix protein 2 (Influenza A virus (A/Udorn/307/1972(H3N2))) (UniProt P0DOF8). Nature of the data set: Inhibition of Influenza A virus wild type M2 ion channel expressed in 293Trex cells at 100 uM after 2 mins by patch clamp assay. In kind it is cell-based.
Data set [5] has the same target. Nature of the data set: Inhibition of Influenza A virus wild type M2 ion channel expressed in Xenopus oocytes at 100 uM after 2 mins by two-electrode voltage clamp assay. In kind it is cell-based. Put shortly:
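A/M2 channel (S31N for line 7, wild type for line 9) was expressed in Xenopus oocytes and recorded by two-electrode voltage clamp. Compound was applied at 100 µM, and the percentage inhibition of channel current was taken after 2 min. Values are mean ± SD.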

pIC50: −log10 of the molar value.

As for `C[C@@H]1[C@H]2C[C@@H](C[C@H]1NCc1cnc(-c3cccs3)[nH]1)C2(C)C`, in data set [1], the IC50 entry is on record as “Not Active”. Moreover, the CC50 at 48 h in data set [2] was 75.6 µM.

As to `CCc1ncc(CN[C@@H]2C[C@@H]3C[C@H]([C@H]2C)C3(C)C)[nH]1`, the IC50 entry in data set [1] is reported as “Not Active”. Moreover, in data set [2], the CC50 at 48 h is 137 µM.

As for `C[C@@H]1[C@H]2C[C@@H](C[C@H]1NCc1[nH]cnc1C1CC1)C2(C)C`, the pIC50 in data set [1] is 5.47; in data set [3], 5.42. For the same compound, the 50% cytotoxic concentration (CC50) at 48 h in data set [2] came out at 162 µM.

With `CCc1nc[nH]c1CN[C@@H]1C[C@@H]2C[C@H]([C@H]1C)C2(C)C`, the negative-log IC50 (pIC50) is 5.24 in data set [1] and 5.17 in data set [3]. The CC50 at 48 h in data set [2] was determined as 180 µM.

With `C[C@@H]1[C@H]2C[C@@H](C[C@H]1NCc1cnc(C3CC3)[nH]1)C2(C)C`, the IC50 entry in data set [1] is on record as “Not Active”. Further, in data set [2], the CC50 at 48 h stood at 94.5 µM.

Consider `CCCc1nc(-c2ccccc2)[nH]c1CN[C@@H]1C[C@@H]2C[C@H]([C@H]1C)C2(C)C`, for which the negative logarithm of the IC50 (pIC50) in data set [1] is 4.87; in data set [3], 4.82. For the same compound, the CC50 at 48 h in data set [2] turned out to be 143 µM.

On to `C[C@@H]1[C@H]2C[C@@H](C[C@H]1NCc1cnc(C(C)(C)C)[nH]1)C2(C)C`, for which the pIC50 in data set [1] is 5.06; in data set [3], 4.91. For the same compound, the CC50 at 48 h in data set [2] was determined as 107 µM.

In the case of `Cc1nc[nH]c1CN[C@@H]1C[C@@H]2C[C@H]([C@H]1C)C2(C)C`, the negative logarithm of the IC50 (pIC50) in data set [1] was 5.49. Besides, the half-maximal cytotoxic concentration (CC50) at 48 h in data set [2] was determined as 252 µM. Also, the inhibition in data set [4] was 95.8%.

With `C[C@@H]1[C@H]2C[C@@H](C[C@H]1NCc1cncn1C)C2(C)C`, in data set [1], the pIC50 is 4.92.

Take `Cc1nc(C2CC2)[nH]c1CN[C@@H]1C[C@@H]2C[C@H]([C@H]1C)C2(C)C`: the pIC50 in data set [1] was 4.82; in data set [3], 4.67. Also, in data set [2], the CC50 at 48 h stood at 74.9 µM.

On to `CCCCc1ncc(CN[C@@H]2C[C@@H]3C[C@H]([C@H]2C)C3(C)C)[nH]1`, for which the IC50 entry in data set [1] is “Not Active”. Further, the CC50 at 48 h in data set [2] was found to be 70.4 µM.

Regarding `CCCc1nc[nH]c1CN[C@@H]1C[C@@H]2C[C@H]([C@H]1C)C2(C)C`, the pIC50 in data set [1] was 5.60; in data set [3], 5.48. The inhibition in data set [5] stood at 97.9%. Besides, the CC50 at 48 h in data set [2] was 200 µM.

As to `C[C@@H]1[C@H]2C[C@@H](C[C@H]1NCc1[nH]cnc1C(C)(C)C)C2(C)C`, the results for the pIC50 in data set [1] and in data set [3] were 5.08 and 4.89, respectively. In data set [2], the CC50 at 48 h worked out at 72.3 µM.

On to `CC(C)Cc1ncc(CN[C@@H]2C[C@@H]3C[C@H]([C@H]2C)C3(C)C)[nH]1`, for which the pIC50 in data set [1] is 5.06; in data set [3], 4.82. Also, the cytotoxic concentration (CC50) at 48 h in data set [2] was 74.8 µM.

With `Cc1ncc(CN[C@@H]2C[C@@H]3C[C@H]([C@H]2C)C3(C)C)[nH]1`, in data set [1], the IC50 entry is “Not Active”. For the same compound, the CC50 at 48 h in data set [2] worked out at 202 µM.

As for `C[C@@H]1[C@H]2C[C@@H](C[C@H]1NCc1[nH]cnc1-c1ccccc1)C2(C)C`, in data set [1], the IC50 result was “Not Active”. Moreover, in data set [2], the CC50 at 48 h was 39.7 µM.

With `C[C@@H]1[C@H]2C[C@@H](C[C@H]1NCc1cnc(C3CCCC3)[nH]1)C2(C)C`, the IC50 result in data set [1] is given as “Not Active”. Also, in data set [2], the CC50 at 48 h was 37.2 µM.

`C[C@@H]1[C@H]2C[C@@H](C[C@H]1NCc1cnc(-c3ccccc3)[nH]1)C2(C)C`: the figures for the pIC50 in data set [1] and in data set [3] were 5.12 and 4.97, respectively. In data set [2], the CC50 at 48 h is 79.9 µM.

For `CC(C)c1ncc(CN[C@@H]2C[C@@H]3C[C@H]([C@H]2C)C3(C)C)[nH]1`, in data set [1], the IC50 entry is reported as “Not Active”. Moreover, in data set [2], the half-maximal cytotoxic concentration (CC50) at 48 h was determined as 114 µM.

Regarding `CCCc1nc(C(C)C)[nH]c1CN[C@@H]1C[C@@H]2C[C@H]([C@H]1C)C2(C)C`, the results for the pIC50 in data set [1] and in data set [3] were 4.99 and 4.87, respectively. Besides, the CC50 at 48 h in data set [2] was determined as 156 µM.

On to `C[C@@H]1[C@H]2C[C@@H](C[C@H]1NCc1cnc(C3CCCCC3)[nH]1)C2(C)C`, for which the IC50 entry in data set [1] is listed as “Not Active”. Also, in data set [2], the 50% cytotoxic concentration (CC50) at 48 h was 33.5 µM.

Turning to `CCc1nc(C)c(CN[C@@H]2C[C@@H]3C[C@H]([C@H]2C)C3(C)C)[nH]1`, the negative logarithm of the IC50 (pIC50) in data set [1] was 5.39; in data set [3], 5.35. Besides, the inhibition in data set [5] was 91.7%. The CC50 at 48 h in data set [2] was 136 µM.

Turning to `Cc1nc(C(C)C)[nH]c1CN[C@@H]1C[C@@H]2C[C@H]([C@H]1C)C2(C)C`, in data set [1], the IC50 entry is listed as “Not Active”. The half-maximal cytotoxic concentration (CC50) at 48 h in data set [2] amounted to 73.1 µM.

For the compound `CCCc1nc(C2CC2)[nH]c1CN[C@@H]1C[C@@H]2C[C@H]([C@H]1C)C2(C)C`, the pIC50 is 5.16 in data set [1] and 4.97 in data set [3]. Moreover, the CC50 at 48 h in data set [2] is 112 µM.
